From ChEMBL document CHEMBL4371072, “Structure-Activity Relationship Studies and Plasmodium Life Cycle Profiling Identifies Pan-Active N-Aryl-3-trifluoromethyl Pyrido[1,2- a]benzimidazoles Which Are Efficacious in an in Vivo Mouse Model of Malaria” (J Med Chem, 2019)
Each block holds one compound with its values, some of them ahead of it.

Tests used:
[1] = tested on: Plasmodium falciparum; experiment: (§1) Antiplasmodial activity against chloroquine-sensitive asexual blood stage of Plasmodium falciparum NF54 infected in human RBC assessed as reduction in [3H]hypoxanthine incorporation preincubated for 48 hrs followed by [3H]hypoxanthine addition measured after 24 hrs by liquid scintillation counting method; type: functional, organism-based
Summary of the method: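 Asexual blood-stage P. falciparum NF54 assay, run as a modified [3H]-hypoxanthine incorporation assay. Values are the mean of n ≥ 2 assays; determinations differing more than 3-fold were excluded. Chloroquine and artesunate served as controls.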

[2] = tested on: Hemozoin; experiment: Inhibition of beta hematin formation after 5 hrs by NP40 detergent-based assay
[3] = tested on: Plasmodium falciparum; experiment: as §1, with “chloroquine-resistant” for “chloroquine-sensitive”, “K1” for “NF54”; type: functional, organism-based
Summary of the method: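 Asexual blood-stage P. falciparum K1 (multidrug resistant) screened by modified [3H]-hypoxanthine incorporation assay; IC50 as mean of n ≥ 2 assays, replicates differing above 3-fold excluded; chloroquine and artesunate controls.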

[4] = tested on: CHO; experiment: Cytotoxicity against CHO cells after 48 hrs by MTT assay; type: cell-based; details: Cricetulus griseus
[5] = Selectivity index, ratio of IC50 for CHO cells to IC50 for chloroquine-sensitive asexual blood stage of Plasmodium falciparum NF54 infected in human RBC; type: toxicity; details: Chinese hamster, read-out: Ratio IC50
Summary of the method: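 Selectivity index taken as the ratio of the CHO-cell IC50 to the P. falciparum NF54 IC50.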

[6] = Resistance index, ratio of IC50 for chloroquine-resistant asexual blood stage of Plasmodium falciparum K1 infected in human RBC to IC50 for chloroquine-sensitive asexual blood stage of Plasmodium falciparum NF54 infected in human RBC; type: functional
[7] = tested on: Plasmodium falciparum; experiment: Antiplasmodial activity against chloroquine-sensitive final late stage of Plasmodium falciparum NF54-Mal8p1.16-GFP-Luc gametocytes after 24 hrs by BacTiter-Glo assay; type: functional, organism-based; details: NF54, 24 h
Summary of the method: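 Late-stage PfNF54 gametocytes produced in vitro; gametocytocidal IC50 via luciferase reporter and ATP bioluminescence platforms; n=3 independent biological replicates in technical triplicates, ± S.E.M.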

[8] = Metabolic stability in human liver microsomes assessed as parent compound remaining at 0.1 uM after 30 mins in presence of NADPH by LC-MS/MS analysis; details: liver microsomes
[9] = Half life in human liver microsomes at 0.1 uM in presence of NADPH by LC-MS/MS analysis; details: liver microsomes
[10] = Metabolic stability in Balb/c mouse liver microsomes assessed as parent compound remaining at 0.1 uM after 30 mins in presence of NADPH by LC-MS/MS analysis; details: liver microsomes
[11] = Half life in Balb/c mouse liver microsomes at 0.1 uM in presence of NADPH by LC-MS/MS analysis; details: liver microsomes
[12] = tested on: Plasmodium berghei; experiment: Antimalarial activity against liver stage form of luciferase transfected Plasmodium berghei sporozoites infected in human HuH7 cells preincubated with host cells for 1 hr followed by plasmodial infection and measured after 48 hrs by bioluminescence method; type: functional, organism-based; details: Huh-7

IC50 [1]: > 2320 nM
SMILES: CS(=O)(=O)c1ccc(Nc2cc(C(F)(F)F)c(C#N)c3nc4ccccc4n23)cc1

IC50 [1]: 4420 nM
SMILES: N#Cc1c(C(F)(F)F)cc(Nc2cnccn2)n2c1nc1ccccc12

IC50 [1]: > 2280 nM
SMILES: CN(C)C(=O)c1ccc(CNc2cc(C(F)(F)F)c(C#N)c3nc4ccccc4n23)cc1

IC50 [1]: > 1970 nM | IC50 [2]: 32000 nM
SMILES: N#Cc1c(C(F)(F)F)cc(Nc2ccc(OC(F)(F)F)cc2)n2c1nc1cc(Cl)c(Cl)cc12

IC50 [1]: > 2720 nM
SMILES: N#Cc1c(C(F)(F)F)cc(NCc2cccnc2)n2c1nc1ccccc12

IC50 [1]: 2600 nM
SMILES: N#Cc1c(C(F)(F)F)cc(NCc2cnccn2)n2c1nc1ccccc12

IC50 [1]: > 2360 nM
SMILES: CNC(=O)c1ccc(CNc2cc(C(F)(F)F)c(C#N)c3nc4ccccc4n23)cc1

SMILES: C[C@H]1[C@H](OC(=O)CCC(=O)O)O[C@@H]2O[C@@]3(C)CC[C@H]4[C@H](C)CC[C@@H]1[C@@]24OO3 [ARTESUNATE]
IC50 [1]: 4 nM | IC50 [3]: 3 nM

SMILES: NC(=O)c1c(C(F)(F)F)cc(NCc2ccccn2)n2c1nc1ccccc12
IC50 [1]: > 10000 nM | IC50 [3]: > 10000 nM

SMILES: N#Cc1c(C(F)(F)F)cc(NCc2ccccn2)n2c1nc1ccccc12
IC50 [1]: 1160 nM | IC50 [4]: > 272000 nM | IC50 [3]: 1640 nM | selectivity ratio [5]: > 234 | IC50 [2]: > 100000 nM | Ratio IC50 [6]: 1.41

IC50 [1]: > 2690 nM
SMILES: N#Cc1c(C(F)(F)F)cc(Nc2ncccn2)n2c1nc1ccccc12

IC50 [1]: 1420 nM | remaining at 0.5 h, 0.1 µM [8]: 72% | half-life at 0.1 µM [9]: 1.05 h | remaining at 0.5 h, 0.1 µM [10]: 31% | IC50 [2]: 59000 nM | half-life at 0.1 µM [11]: 0.3 h
SMILES: N#Cc1c(C(F)(F)F)cc(NCc2ccccn2)n2c1nc1cc(Cl)c(Cl)cc12
IC50 [4]: 750 nM | IC50 [7]: 2480 nM | selectivity ratio [5]: 0.5

SMILES: N#Cc1c(C(F)(F)F)cc(NCc2ccc(F)cc2)n2c1nc1cc(Cl)c(Cl)cc12
IC50 [1]: 440 nM | IC50 [4]: 13000 nM | IC50 [7]: 690 nM | remaining at 0.5 h, 0.1 µM [8]: 102% | half-life at 0.1 µM [9]: > 2.5 h | IC50 [3]: 280 nM | remaining at 0.5 h, 0.1 µM [10]: 72% | selectivity ratio [5]: 30 | half-life at 0.1 µM [11]: 1.05 h | Ratio IC50 [6]: 0.64

IC50 [1]: 3180 nM
SMILES: COc1ccc(CNc2cc(C(F)(F)F)c(C#N)c3nc4ccccc4n23)cc1

SMILES: N#Cc1c(C(F)(F)F)cc(Nc2ccccc2OC(F)(F)F)n2c1nc1ccccc12
IC50 [1]: 870 nM | IC50 [3]: 620 nM | Ratio IC50 [6]: 0.71

IC50 [1]: 2260 nM
SMILES: COc1ccc(Nc2cc(C(F)(F)F)c(C#N)c3nc4ccccc4n23)cc1

IC50 [1]: > 2720 nM
SMILES: CN(Cc1ccccn1)c1cc(C(F)(F)F)c(C#N)c2nc3ccccc3n12

IC50 [1]: 5620 nM
SMILES: CN(C)c1ccc(Nc2cc(C(F)(F)F)c(C#N)c3nc4ccccc4n23)cc1

SMILES: N#Cc1c(C(F)(F)F)cc(NCc2ccc(F)cc2)n2c1nc1cc(Cl)cc(Cl)c12
IC50 [1]: 310 nM | IC50 [4]: 1660 nM | IC50 [7]: 740 nM | IC50 [3]: 210 nM

IC50 [1]: 4970 nM | IC50 [2]: 32000 nM
SMILES: CC(Nc1cc(C(F)(F)F)c(C#N)c2nc3cc(Cl)c(Cl)cc3n12)c1ccc(S(C)(=O)=O)cc1 (stereo unspecified)

IC50 [1]: 440 nM | remaining at 0.5 h, 0.1 µM [8]: > 99% | half-life at 0.1 µM [9]: > 2.5 h | remaining at 0.5 h, 0.1 µM [10]: 82% | half-life at 0.1 µM [11]: 1.75 h
SMILES: N#Cc1c(C(F)(F)F)cc(NCc2ccc(OC(F)(F)F)cc2)n2c1nc1cc(Cl)c(Cl)cc12
IC50 [4]: 5020 nM | IC50 [7]: 210 nM | IC50 [12]: 190 nM | selectivity ratio [5]: 11

SMILES: N#Cc1c(C(F)(F)F)cc(Nc2cccc(OC(F)(F)F)c2)n2c1nc1ccccc12
IC50 [1]: 390 nM | IC50 [3]: 230 nM | Ratio IC50 [6]: 0.58

IC50 [1]: 12600 nM
SMILES: CS(=O)(=O)c1ccc(CNc2cc(C(F)(F)F)c(C#N)c3nc4ccccc4n23)cc1

SMILES: N#Cc1ccc(S(=O)(=O)Nc2cc(C(F)(F)F)c(C#N)c3nc4cc(Cl)c(Cl)cc4n23)cc1
IC50 [1]: 5640 nM

IC50 [1]: > 2210 nM | IC50 [2]: 50000 nM
SMILES: N#Cc1c(C(F)(F)F)cc(Nc2ccc(CN3CCOCC3)cc2)n2c1nc1ccccc12

IC50 [1]: 1010 nM
SMILES: CC(C)c1ccc(Nc2cc(C(F)(F)F)c(C#N)c3nc4ccccc4n23)cc1

SMILES: N#Cc1c(C(F)(F)F)cc(NCc2ccc(OC(F)(F)F)cc2)n2c1nc1ccccc12
IC50 [1]: 920 nM | IC50 [4]: > 222000 nM | IC50 [12]: 480 nM | IC50 [3]: 840 nM | selectivity ratio [5]: > 241 | Ratio IC50 [6]: 0.91

IC50 [1]: > 2360 nM
SMILES: CN(C)C(=O)c1ccc(Nc2cc(C(F)(F)F)c(C#N)c3nc4ccccc4n23)cc1

IC50 [1]: 2400 nM
SMILES: CC(C)c1ccc(CNc2cc(C(F)(F)F)c(C#N)c3nc4ccccc4n23)cc1
